Published values collected from several papers.
Protocols differ between the studies behind these lines.
PFF0160c: Dihydroorotate dehydrogenase (quinone), mitochondrial (PFF0160c, Plasmodium falciparum, UniProt Q08210)
PROC: Vitamin K-dependent protein C (PROC, Homo sapiens, UniProt P04070)
PFF0160c E182D: Dihydroorotate dehydrogenase (quinone), mitochondrial (PFF0160c, Plasmodium falciparum, UniProt Q08210, E182D)

Cc1nc(Nc2ccc(C(F)(F)F)cc2)c2c(C)noc2n1  IC50 (PFF0160c; enzyme activity, inhibitor, absorbance): 68 nM
Cc1c(Cc2ccc(C(F)(F)F)nc2)c[nH]c1C(=O)N[C@@H](C)C(N)=O  IC50 (PFF0160c; enzyme activity, inhibitor, absorbance): > 100000 nM
CCOC(=O)c1ccc(OC(=O)CCCCCN=C(N)N)cc1  IC50 (PROC; enzyme activity, inhibitor): 1400 nM
Cc1nc(Nc2ccc(C(F)(F)F)nc2)c2c(C)noc2n1  IC50 (PFF0160c; enzyme activity, inhibitor, absorbance): 150 nM
Cc1c(C2(c3ccc(C(F)(F)F)cc3F)CC2)c[nH]c1C(=O)NC(C)c1nc[nH]n1 (stereo not shown)  IC50 (PFF0160c; enzyme activity, inhibitor, absorbance): > 100000 nM
CCc1ccccc1N=C1c2c(cccc2[N+](=O)[O-])C(=O)C1C(C)=O (stereo not shown)  IC50 (PFF0160c E182D; enzyme activity, inhibitor, absorbance): 384 nM
Cc1cc(C(C)NC(=O)c2[nH]cc(Cc3ccc(C(F)(F)F)nc3)c2C)n[nH]1 (stereo not shown)  IC50 (PFF0160c; enzyme activity, inhibitor, absorbance): 100 nM
Cc1nc(Nc2ccc(C)c(Cl)c2)c2c(C)noc2n1  IC50 (PFF0160c; enzyme activity, inhibitor, absorbance): 130 nM
CCc1nc2nc(C)cc(Nc3ccc(F)c(Cl)c3)n2n1  IC50 (PFF0160c E182D; enzyme activity, inhibitor, absorbance): > 10000 nM
Cc1noc2nc(C(F)(F)F)nc(NC3Cc4cc(F)c(F)cc4C3)c12  IC50 (PFF0160c; enzyme activity, inhibitor, absorbance): 110 nM
CN(C)S(=O)(=O)c1ccc(Sc2ccccc2)c(C(=O)N2CCCC(C(N)=O)C2)c1 (stereo not shown)  IC50 (PFF0160c E182D; enzyme activity, inhibitor, absorbance): 2560 nM
Cc1c(Cc2ccc(C(F)(F)F)nc2)c[nH]c1C(=O)NC(C)c1nc[nH]n1 (stereo not shown)  IC50 (PFF0160c; enzyme activity, inhibitor, absorbance): > 100000 nM
CCc1nc2nc(C)cc(Nc3ccc4c(c3)OCCO4)n2n1  IC50 (PFF0160c; enzyme activity, inhibitor, absorbance): 492 nM
CCCCCNC(=N)N/N=C/c1c[nH]c2ccc(OC)cc12  IC50 (5-hydroxytryptamine receptor 2A (HTR2A, Homo sapiens, UniProt P28223); calcium signal, antagonist, fluorescence): 1500 nM
COc1cc(Nc2ncc(F)c(Nc3ccc4c(n3)NC(=O)C(C)(C)O4)n2)cc(OC)c1OC  IC50 (cGMP-specific 3',5'-cyclic phosphodiesterase (PDE5A, Homo sapiens, UniProt O76074); enzyme activity, inhibitor): 316 nM
Cc1nc(NC2CCc3ccc(Br)cc3C2)c2c(C)noc2n1 (stereo not shown)  IC50 (PFF0160c; enzyme activity, inhibitor, absorbance): 22 nM
COc1ccc(C(=O)NCC(C)(C)c2nc(-c3ccc(Cl)c(O)c3)c(-c3ccncc3)[nH]2)cc1OCCN(C(C)C)C(C)C  IC50 (PFF0160c; enzyme activity, inhibitor, absorbance): > 10000 nM
O=C(CCCC(=O)N1CCN(C(=O)c2cc(Cc3n[nH]c(=O)c4ccccc34)ccc2F)CC1)NCCNC(=O)C1CC2C=CC1C2 (stereo not shown)  IC50 (Poly [ADP-ribose] polymerase 1 (PARP1, Homo sapiens, UniProt P09874); enzyme activity, inhibitor): 10.1 nM
Cc1cc(Nc2ccc3c(c2)CCC3)n2ncnc2n1  IC50 (PFF0160c E182D; enzyme activity, inhibitor, absorbance): > 10000 nM
Cc1c(Cc2ccc(C(F)(F)F)nc2)c[nH]c1C(=O)NC(C)c1cc(C(N)=O)[nH]n1 (stereo not shown)  IC50 (PFF0160c; enzyme activity, inhibitor, absorbance): 350 nM
O=S(=O)(O)c1nc2ccccc2[nH]1  IC50 (racE (Bacillus subtilis, UniProt P94556, N75A); enzyme activity, inhibitor, absorbance): 890000 nM
CC(CCc1ccccc1)NC(C)C(O)c1ccc(O)cc1 (stereo not shown)  IC50 (Kappa-type opioid receptor (OPRK1, Homo sapiens, UniProt P41145); ligand displacement, radioligand): 4980 nM
CCNC(=O)c1ccc(-n2nc(C)cc2-c2ccccc2)cc1  IC50 (PFF0160c; enzyme activity, inhibitor, absorbance): 740 nM
Cc1nc(C(C)NC(=O)c2[nH]cc(Cc3ccc(C(F)(F)F)nc3)c2C)c[nH]1 (stereo not shown)  IC50 (PFF0160c; enzyme activity, inhibitor, absorbance): 1300 nM
CC[C@H]1NC(=O)[C@@H]2CSC(=N2)[C@H](Cc2ccccc2)N(C)C(=O)[C@@H]2CCCN2C(=O)[C@H](C(C)C)N(C)C(=O)[C@H](Cc2ccccc2)OC(=O)[C@H](C)[C@@H](C)NC(=O)[C@@H]([C@@H](C)O)NC(=O)[C@@H](CC(C)C)N(C)C(=O)[C@@H]2CSC1=N2  IC50 (PROC; enzyme activity, inhibitor): 62000 nM
COc1ccccc1C1CN(CCNC(=O)c2nc(C)c[nH]2)Cc2ccccc2O1 (stereo not shown)  IC50 (PFF0160c; enzyme activity, inhibitor, absorbance): 3010 nM
Cc1noc2nc(C(F)(F)F)nc(Nc3ccc(C(F)(F)F)cc3)c12  IC50 (PFF0160c; enzyme activity, inhibitor, absorbance): 610 nM
CCOC(=O)c1[nH]cc(Cc2cccc3ncoc23)c1C  IC50 (PFF0160c; enzyme activity, inhibitor, absorbance): 100 nM
